Active and inactive are the calls of the source. No cut-off for these calls is given here.
Columns and labels:
[1] = target: Neutral ceramidase (Homo sapiens) (UniProt Q9NR71); assay: Inhibition of nCDase using CerC12NBD as substrate after 1 hr by HPLC-FD analysis
In short: (§1)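 Moh. pAS cells transfected to overexpress neutral ceramidase. Lysates (sonicated in 1 mM Tris–HCl, 0.1 mM EDTA, pH 7.5) incubated 1 h, 37 °C, with 5 µM CerC12NBD in 25 mM Tris–HCl pH 7.5, 1% sodium cholate, ±50 µM compound. Intact cells treated 4 h with 50 µM compound before lysis and assay. Read-out HPLC-fluorescence.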

[2] = target: T1, Ceramide glucosyltransferase (Homo sapiens) (UniProt Q16739); assay: Inhibition of GlcCer synthase in human A549 cells using CerC6NBD as substrate preincubated for 24 hrs prior substrate addition measured after 3 hrs by HPLC-FD analysis; type: cell-based
T1 sequence (whole entry): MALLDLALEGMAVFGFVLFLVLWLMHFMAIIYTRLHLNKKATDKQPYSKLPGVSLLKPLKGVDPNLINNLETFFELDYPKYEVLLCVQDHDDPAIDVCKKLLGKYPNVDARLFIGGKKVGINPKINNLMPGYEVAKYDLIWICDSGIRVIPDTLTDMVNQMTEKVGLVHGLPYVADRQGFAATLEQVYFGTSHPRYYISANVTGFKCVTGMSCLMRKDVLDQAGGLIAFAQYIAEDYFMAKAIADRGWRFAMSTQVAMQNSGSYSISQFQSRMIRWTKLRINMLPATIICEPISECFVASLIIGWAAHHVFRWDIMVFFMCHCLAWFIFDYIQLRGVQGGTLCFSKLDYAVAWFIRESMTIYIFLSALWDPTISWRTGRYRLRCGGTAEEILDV

Acid ceramidase [3] = target: T2, Acid ceramidase (Homo sapiens, UniProt Q13510); assay: Inhibition of aCDase in Moh.pAS AcCer10X cells using RBM14C12 as substrate after 1 hr by HPLC-FD analysis; type: cell-based
T2 sequence (Q13510 whole entry): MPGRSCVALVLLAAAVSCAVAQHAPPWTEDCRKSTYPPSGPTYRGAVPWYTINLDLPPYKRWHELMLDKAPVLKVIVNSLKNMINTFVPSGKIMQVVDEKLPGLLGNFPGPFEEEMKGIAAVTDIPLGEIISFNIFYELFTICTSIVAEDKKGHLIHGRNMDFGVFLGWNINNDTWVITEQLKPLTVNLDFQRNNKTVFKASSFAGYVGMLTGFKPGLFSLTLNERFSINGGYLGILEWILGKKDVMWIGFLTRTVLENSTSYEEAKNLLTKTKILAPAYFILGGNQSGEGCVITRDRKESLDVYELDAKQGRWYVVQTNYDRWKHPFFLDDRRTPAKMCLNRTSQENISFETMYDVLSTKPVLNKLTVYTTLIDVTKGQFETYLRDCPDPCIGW

[4] = target: Neutral ceramidase (Homo sapiens) (UniProt Q9NR71); assay: Inhibition of nCDase in Moh.pAS cells using CerC12NBD as substrate after 1 hr by HPLC-FD analysis; type: cell-based; in short: as §1
A549 [5] = assay: Inhibition of SM synthase in human A549 cells using CerC6NBD as substrate preincubated for 24 hrs prior substrate addition measured after 3 hrs by HPLC-FD analysis; type: cell-based
[6] = target: T3, Sphingomyelin phosphodiesterase (Homo sapiens) (UniProt P17405); assay: Inhibition of human aSMase using 6-hexadecanoylamino-4-methylumbelliferylphosphorylcholine as substrate at 100 uM preincubated for 30 mins prior substrate addition measured after 2 hrs by spectrophotometry
T3 sequence (whole entry): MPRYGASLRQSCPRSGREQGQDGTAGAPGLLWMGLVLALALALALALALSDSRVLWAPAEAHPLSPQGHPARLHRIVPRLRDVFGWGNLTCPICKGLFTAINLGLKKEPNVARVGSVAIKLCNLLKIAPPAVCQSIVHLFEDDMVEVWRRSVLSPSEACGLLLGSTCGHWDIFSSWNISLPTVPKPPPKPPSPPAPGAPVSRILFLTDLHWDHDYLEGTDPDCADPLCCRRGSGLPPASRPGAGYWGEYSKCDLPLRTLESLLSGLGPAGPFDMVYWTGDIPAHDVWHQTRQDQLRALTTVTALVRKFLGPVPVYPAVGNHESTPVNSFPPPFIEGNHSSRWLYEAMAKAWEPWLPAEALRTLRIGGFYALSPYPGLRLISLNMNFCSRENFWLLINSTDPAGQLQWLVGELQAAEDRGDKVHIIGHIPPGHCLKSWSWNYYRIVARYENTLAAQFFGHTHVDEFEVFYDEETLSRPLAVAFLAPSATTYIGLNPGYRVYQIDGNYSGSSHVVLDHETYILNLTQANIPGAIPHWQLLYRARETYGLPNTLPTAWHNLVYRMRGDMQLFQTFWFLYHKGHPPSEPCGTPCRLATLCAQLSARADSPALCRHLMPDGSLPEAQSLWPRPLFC

[7] = target: T4, Lysosomal acid glucosylceramidase (Homo sapiens) (UniProt P04062); assay: Inhibition of human glucocerebrosidase using 4-methylumbelliferyl beta-D-glucoside as substrate at 100 uM preincubated prior substrate addition measured after 45 mins by spectrophotometry
T4 sequence (whole entry): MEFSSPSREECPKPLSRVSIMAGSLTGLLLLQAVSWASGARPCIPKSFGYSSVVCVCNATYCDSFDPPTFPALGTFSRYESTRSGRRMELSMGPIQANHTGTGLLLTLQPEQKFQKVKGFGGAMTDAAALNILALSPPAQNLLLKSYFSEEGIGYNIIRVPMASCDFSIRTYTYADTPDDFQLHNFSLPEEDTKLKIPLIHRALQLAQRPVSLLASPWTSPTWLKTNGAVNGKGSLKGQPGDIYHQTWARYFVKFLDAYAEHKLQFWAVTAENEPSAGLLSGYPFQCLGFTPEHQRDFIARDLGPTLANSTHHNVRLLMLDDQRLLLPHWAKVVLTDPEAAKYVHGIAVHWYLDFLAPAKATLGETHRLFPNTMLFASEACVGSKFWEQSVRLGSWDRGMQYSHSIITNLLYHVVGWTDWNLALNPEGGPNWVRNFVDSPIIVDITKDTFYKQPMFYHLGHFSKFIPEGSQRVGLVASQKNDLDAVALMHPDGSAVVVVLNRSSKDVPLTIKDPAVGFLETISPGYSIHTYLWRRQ

A549 [8] = assay: Effect on sphingolipidome in human A549 cells assessed as increase in dihydroceramide per 10^6 cells at 10 uM after 24 hrs by UPLC-TOF analysis relative to control (reference value: 6.5 +/- 0.42 pmol/10^6 cells); type: functional
In short: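 Cells incubated with compound at 10 µM, 24 h (A549) or 14 h (HCT116); lipids then extracted and profiled. Long-chain bases and phosphates were read by LC-MS/MS (positive electrospray, selected reaction monitoring, C17-dihydrosphingosine and C17-dihydrosphingosine-1-phosphate transitions monitored). Amounts expressed as pmol per 10⁶ cells. Mean ± SD of triplicates; unpaired two-tailed t-test versus control.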

A549 [9] = assay: Cytotoxicity against human A549 cells after 24 hrs by MTT assay; type: functional; details: A549, 24 h, read-out: LD50 (the source's name)
Acid ceramidase [10] = target: T2, Acid ceramidase; assay: Inhibition of aCDase using RBM14C12 as substrate after 1 hr by HPLC-FD analysis

Neutral ceramidase (Homo sapiens), sequence (Q9NR71 whole entry): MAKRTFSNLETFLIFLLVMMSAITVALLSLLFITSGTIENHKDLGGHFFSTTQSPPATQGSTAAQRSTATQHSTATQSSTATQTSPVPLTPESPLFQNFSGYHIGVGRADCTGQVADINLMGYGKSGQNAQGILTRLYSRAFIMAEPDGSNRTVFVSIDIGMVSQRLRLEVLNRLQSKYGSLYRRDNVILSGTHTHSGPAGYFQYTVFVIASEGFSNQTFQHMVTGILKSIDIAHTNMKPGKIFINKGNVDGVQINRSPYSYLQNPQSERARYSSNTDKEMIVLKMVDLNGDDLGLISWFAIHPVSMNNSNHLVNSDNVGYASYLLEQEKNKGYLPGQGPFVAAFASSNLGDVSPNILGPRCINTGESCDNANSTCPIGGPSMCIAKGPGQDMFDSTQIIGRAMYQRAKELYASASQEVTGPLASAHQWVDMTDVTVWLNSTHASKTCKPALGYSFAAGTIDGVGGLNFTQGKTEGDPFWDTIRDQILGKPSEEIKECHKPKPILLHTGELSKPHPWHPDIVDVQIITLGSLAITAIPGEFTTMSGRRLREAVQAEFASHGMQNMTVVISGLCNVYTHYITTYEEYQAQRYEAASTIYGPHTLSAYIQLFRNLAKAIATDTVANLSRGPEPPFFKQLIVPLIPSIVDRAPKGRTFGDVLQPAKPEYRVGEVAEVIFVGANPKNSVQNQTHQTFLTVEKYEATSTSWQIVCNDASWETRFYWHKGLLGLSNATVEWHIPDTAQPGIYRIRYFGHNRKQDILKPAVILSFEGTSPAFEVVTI

For CCCCCCCCCCCCCS/C=C/[C@H](CO)NC(=O)CCCCCCC, the inhibition [1] was “inactive”, the inhibition [2] was “inactive” and the IC50 (Acid ceramidase [3]) was 77 µM. For the same compound, the inhibition [4] was “inactive”, the inhibition (A549 [5]) was “inactive” and the inhibition [6] was “inactive”. The inhibition [7] was “inactive”, the Activity (A549 [8]) was 22.9 pmol and the CC50 (A549 [9]) was 19 µM. It also gave an IC50 (Acid ceramidase [10]) of 77 µM.

CCCCCCCCCCCCCS/C=C/[C@H](CO)NC(=O)C(C)(C)C was tested, and the inhibition [1] was “inactive”, the inhibition [2] was “inactive” and the IC50 (Acid ceramidase [3]) was 51 µM. For the same compound, the inhibition [4] was “inactive”, the inhibition (A549 [5]) was “inactive” and the inhibition [6] was “inactive”. The inhibition [7] was “inactive”, the Activity (A549 [8]) was 12.4 pmol and the CC50 (A549 [9]) was 24 µM. For the same compound, the IC50 (Acid ceramidase [10]) was 51 µM.

With CCCCCCCCCCCCCS/C=C/[C@H](CO)NC(=O)c1ccc(C(C)(C)C)cc1 the inhibition [1] was “inactive”, the inhibition [2] was “inactive” and the IC50 (Acid ceramidase [3]) was 315 µM. For the same compound, the inhibition [4] was “inactive”, the inhibition (A549 [5]) was “inactive” and the inhibition [6] was “inactive”. For the same compound, the inhibition [7] was “inactive”, the Activity (A549 [8]) was “inactive” and the CC50 (A549 [9]) was 76 µM. For the same compound, the IC50 (Acid ceramidase [10]) was 315 µM.

Reference: ChEMBL document CHEMBL2021903, “3-Deoxy-3,4-dehydro analogs of XM462. Preparation and activity on sphingolipid metabolism and cell fate” (Bioorg Med Chem, 2012)
